Test results as given in ChEMBL document CHEMBL4219039, “Group-Based Optimization of Potent and Cell-Active Inhibitors of the von Hippel-Lindau (VHL) E3 Ubiquitin Ligase: Structure-Activity Relationships Leading to the Chemical Probe …” (J Med Chem, 2018).

What was measured:
[1] = biological target: T1, Von Hippel-Lindau disease tumor suppressor/Elongin B/Elongin C (Homo sapiens, UniProt P40337); experiment: Displacement of FAM-labeled HIF-1alpha peptide from VBC (unknown origin) by fluorescence polarization assay
T1 sequence (P40337 whole entry, looked up): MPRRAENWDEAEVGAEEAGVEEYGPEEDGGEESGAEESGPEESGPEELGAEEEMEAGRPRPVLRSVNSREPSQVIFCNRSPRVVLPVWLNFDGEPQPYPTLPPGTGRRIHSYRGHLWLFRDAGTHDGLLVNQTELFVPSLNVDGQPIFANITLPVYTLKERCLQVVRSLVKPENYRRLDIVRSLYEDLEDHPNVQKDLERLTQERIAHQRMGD

[2] = biological target: T2, Von Hippel-Lindau disease tumor suppressor/Elongin B/Elongin C (Homo sapiens) (UniProt P40337+Q15370+Q15369); experiment: Inhibition of VBC in human HeLa cells assessed as HIF-1alpha stabilization by measuring HIF-1alpha protein levels at 50 uM after 2 hrs by Western blot analysis; assay type: cell-based; set-up: scale not given: the % may be the effect or the level left
T2 sequence (P40337 whole entry, looked up): as above
T2 sequence (Q15369 whole entry, looked up): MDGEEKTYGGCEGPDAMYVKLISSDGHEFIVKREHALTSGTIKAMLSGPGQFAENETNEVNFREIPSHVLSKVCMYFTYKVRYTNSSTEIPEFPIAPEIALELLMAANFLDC
T2 sequence (Q15370 whole entry, looked up): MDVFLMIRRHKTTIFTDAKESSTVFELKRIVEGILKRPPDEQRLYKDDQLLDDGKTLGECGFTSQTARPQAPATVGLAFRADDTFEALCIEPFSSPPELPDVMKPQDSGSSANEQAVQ
In short: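 HeLa (ATCC) grown in DMEM with 10% FBS, L-glutamine and penicillin/streptomycin at 37 °C; mycoplasma-tested. Treated 2 h in fresh medium, 1% DMSO as vehicle control. Lysed in RIPA buffer with protease inhibitors, SDS-PAGE, nitrocellulose blot. Anti-HIF-1α probed with β-actin as loading control, IRDye 800CW secondary for detection. Levels normalized to a reference VHL inhibitor.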

[3] = Passive permeability of the compound in pH 7.4 PBS at 10 uM after 5 hrs by UPLC-MS/MS method based PAMPA; assay type: ADME; details: pH 7.4, 5 h
In short: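 Precoated PAMPA plate with lipid–oil–lipid trilayer filter. Compound at 10 μM in PBS pH 7.4 (≤5% DMSO) in the donor well, PBS in the acceptor well. Held 5 h at room temperature; both compartments quantified by UPLC-MS/MS. Pe calculated from peak areas; data accepted only if recovery exceeded 70%. Propranolol as control.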

[4] = Chromatographic hydrophobicity index, log D of the compound at pH 7.4 by HPLC analysis; assay type: physicochemical; details: buffer
In short: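 DMSO stocks (10 mM) diluted to 0.25 mM in 50:50 acetonitrile:water. Run on C18 HPLC at 20 °C, 1 mL/min. Mobile phase 10 mM ammonium acetate pH 7.4 with an acetonitrile gradient. Retention times calibrated against a standard mix of eleven reference compounds, then converted to CHIlogD.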

[5] = biological target: T1, Von Hippel-Lindau disease tumor suppressor/Elongin B/Elongin C
[6] = Half life in plasma (unknown origin) at pH 7.4 at 50 uM up to 180 mins by UPLC-MS/MS analysis; assay type: ADME, cell-free
In short: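 Compound at 50 μM incubated at 37 °C in prewarmed plasma buffered to pH 7.4 (70:30 plasma to buffer). Aliquots were taken at 0, 30, 60, 120 and 180 min and quenched in acetonitrile with donepezil internal standard. Samples were centrifuged and analysed by UPLC-MS/MS. The rate constant was fitted as exponential decay of the compound/internal standard peak-area ratio.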

[7] = Intrinsic clearance in CD1 mouse liver microsomes at 0.5 uM up to 30 mins by UPLC-MS/MS analysis; assay type: ADME, microsome; details: 0.5 h
In short: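 Compound at 0.5 μM with female CD1 mouse liver microsomes (0.5 mg/mL) in 50 mM potassium phosphate pH 7.4, started with excess NADPH. Samples quenched in acetonitrile at 0, 3, 6, 9, 15 and 30 min; UPLC-MS/MS against internal standard. Decay rate constant converted to CLi assuming 52.5 mg microsomal protein/g liver. Verapamil as assay control.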

HeLa [8] = experiment: Antiproliferative activity against human HeLa cells assessed as reduction in cell proliferation at 150 uM incubated for 24 to 72 hrs by haemocytometry; assay type: cell-based
HeLa [9] = experiment: Antiproliferative activity against human HeLa cells assessed as reduction in colony formation at 150 uM incubated for 24 hrs by crystal violet staining based assay; assay type: cell-based
In short: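 HeLa cells, 500–2000 per well, seeded one day before exposure to 150 μM compound; 1% DMSO as vehicle control. Medium replaced after 24 h treatment, then grown a further week. Stained with 0.005% crystal violet in 25% methanol for 10 min at room temperature. Colonies counted on scanned plates.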

[10] = biological target: T2, Von Hippel-Lindau disease tumor suppressor/Elongin B/Elongin C (Homo sapiens); experiment: Binding affinity to VBC (unknown origin) assessed as association rate constant at 50 uM after 60 secs at 10 degC by surface plasmon resonance assay; assay type: protein-complex assay
In short: (§1)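 SPR on a Biacore T100 at 10 and 20 °C against VBC complex. Ligand stock 50 μM in DMSO, 2-fold serial dilutions in SPR buffer (20 mM HEPES, 150 mM NaCl, 1 mM DTT, 0.005% Tween P20, pH 7.0). Kd taken as koff/kon.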

[11] = biological target: T2, Von Hippel-Lindau disease tumor suppressor/Elongin B/Elongin C (Homo sapiens); experiment: Binding affinity to VBC (unknown origin) assessed as dissociation rate constant at 50 uM after 160 secs at 10 degC by surface plasmon resonance assay; assay type: protein-complex assay; in short: as §1
[12] = biological target: T2, Von Hippel-Lindau disease tumor suppressor/Elongin B/Elongin C (Homo sapiens); experiment: Binding affinity to VBC (unknown origin) assessed as association rate constant at 50 uM after 60 secs at 20 degC by surface plasmon resonance assay; assay type: protein-complex assay; in short: as §1
[13] = biological target: T2, Von Hippel-Lindau disease tumor suppressor/Elongin B/Elongin C (Homo sapiens); experiment: Binding affinity to VBC (unknown origin) assessed as dissociation rate constant at 50 uM after 160 secs at 20 degC by surface plasmon resonance assay; assay type: protein-complex assay; in short: as §1
[14] = biological target: T1, Von Hippel-Lindau disease tumor suppressor/Elongin B/Elongin C; remark: listed apart in the source
[15] = biological target: T1, Von Hippel-Lindau disease tumor suppressor/Elongin B/Elongin C; remark: listed apart in the source
[16] = biological target: T2, Von Hippel-Lindau disease tumor suppressor/Elongin B/Elongin C (Homo sapiens)
[17] = biological target: T2, Von Hippel-Lindau disease tumor suppressor/Elongin B/Elongin C (Homo sapiens); remark: listed apart in the source

SMILES | Kd [1] [nM] | Activity [2] [%] | permeability [3] [×10⁻⁶ cm/s] | chromatographic logD [4] | other results
Cc1ncsc1-c1ccc(CNC(=O)[C@@H]2C[C@@H](O)CN2C(=O)[C@@H](NC(=O)CC(C)(C)C)C(C)(C)C)cc1 | 450 | 65 |  |  | 
Cc1ncsc1-c1ccc(CNC(=O)[C@@H]2C[C@@H](O)CN2C(=O)[C@@H](NC(=O)OC(C)(C)C)C(C)(C)C)cc1 | 6500 | 12 |  |  | 
Cc1ncsc1-c1ccc(CNC(=O)[C@@H]2C[C@@H](O)CN2C(=O)[C@@H](NC(=O)C(F)(F)F)C(C)(C)C)cc1 | 270 | 95 |  |  | 
CC(=O)N[C@@H](C)C(=O)N1C[C@H](O)C[C@H]1C(=O)NCc1ccc(-c2scnc2C)cc1 |  | 12 |  |  | 
CC(=O)NC1(C(=O)N[C@H](C(=O)N2C[C@H](O)C[C@H]2C(=O)NCc2ccc(-c3scnc3C)cc2)C(C)(C)C)CC1 | 300 | 20 | 0.01 | 0.61 | Kd [5]: 138 nM
Cc1ncsc1-c1ccc(CNC(=O)[C@@H]2C[C@@H](O)CN2C(=O)[C@@H](N2CCCC2=O)C(C)(C)C)cc1 | 1400 | 33 |  |  | 
Cc1ncsc1-c1ccc(CNC(=O)[C@@H]2C[C@@H](O)CN2C(=O)[C@@H](NC(=O)C(C)(C)F)C(C)(C)C)cc1 | 770 | 19 |  |  | 
CCC(=O)N[C@H](C(=O)N1C[C@H](O)C[C@H]1C(=O)NCc1ccc(-c2scnc2C)cc1)C(C)(C)C |  | 98 |  |  | 
CC(=O)N[C@H](C(=O)N1C[C@H](O)C[C@H]1C(=O)NCc1ccc(-c2scnc2C)cc1)C(C)(C)C |  | 100 | 0.12 | 0.9 | half-life at 50 µM [6]: > 3 h; intrinsic clearance (CLint) [7]: 0.7 mL/min/g
Cc1ncsc1-c1ccc(CNC(=O)[C@@H]2C[C@@H](O)CN2C(=O)[C@@H](NC(=O)C2CC2)C(C)(C)C)cc1 | 170 | 105 | 0.61 | 1.14 | Kd [5]: 132 nM
CC(=O)N1CC(C(=O)N[C@H](C(=O)N2C[C@H](O)C[C@H]2C(=O)NCc2ccc(-c3scnc3C)cc2)C(C)(C)C)C1 | 4900 | 12 |  |  | 
CC(=O)N(C)[C@H](C(=O)N1C[C@H](O)C[C@H]1C(=O)NCc1ccc(-c2scnc2C)cc1)C(C)(C)C |  | 26 |  |  | 
Cc1ncsc1-c1ccc(CNC(=O)[C@@H]2C[C@@H](O)CN2C(=O)[C@@H](NC(=O)C2CC(=O)C2)C(C)(C)C)cc1 | 500 | 28 |  |  | 
Cc1ncsc1-c1ccc(CNC(=O)[C@@H]2C[C@@H](O)CN2C(=O)[C@@H](NC(=O)C2(C#N)CC2)C(C)(C)C)cc1 |  | 190 | 1.94 | 1.4 | Activity (HeLa [8]): Non-Toxic; Activity (HeLa [9]): Non-Toxic; half-life at 50 µM [6]: > 3 h; intrinsic clearance (CLint) [7]: 3.1 mL/min/g
Cc1ncsc1-c1ccc(CNC(=O)[C@@H]2C[C@@H](O)CN2C(=O)[C@@H](NC(=O)C2CCC2)C(C)(C)C)cc1 | 250 | 138 | 1.16 | 1.3 | K [10]: 5.17 ×10⁵ /M/s; K [11]: 0.14 s⁻¹; half-life at 50 µM [6]: > 3 h; intrinsic clearance (CLint) [7]: 3 mL/min/g; K [12]: 1.1 ×10⁶ /M/s; K [13]: 0.256 s⁻¹; Kd [5]: 210 nM; Kd [14]: 271 nM; Kd [15]: 233 nM; T1/2 [16]: 4.95 s
Cc1ncsc1-c1ccc(CNC(=O)[C@@H]2C[C@@H](O)CN2C(=O)[C@@H](NC(=O)C2(F)CC2)C(C)O)cc1 (single isomer, unassigned) | 370 | 46 |  |  | 
Cc1ncsc1-c1ccc(CNC(=O)[C@@H]2C[C@@H](O)CN2C(=O)[C@@H](NC(=O)C(Cl)(Cl)Cl)C(C)(C)C)cc1 | 200 | 89 |  |  | 
Cc1ncsc1-c1ccc(CNC(=O)[C@@H]2C[C@@H](O)CN2C(=O)[C@@H](NC(=O)CO)C(C)(C)C)cc1 | 200 | 16 | 0.01 | 0.65 | Kd [5]: 105 nM
Cc1ncsc1-c1ccc(CNC(=O)[C@@H]2C[C@H](O)CN2C(=O)[C@@H](NC(=O)C2(F)CC2)C(C)(C)C)cc1 |  |  |  |  | Activity (HeLa [8]): Toxic; Activity (HeLa [9]): Toxic
Cc1ncsc1-c1ccc(CNC(=O)[C@@H]2C[C@H](O)CN2C(=O)[C@@H](NC(=O)C2(C#N)CC2)C(C)(C)C)cc1 |  |  |  |  | Activity (HeLa [8]): Non-Toxic; Activity (HeLa [9]): Non-Toxic
Cc1ncsc1-c1ccc(CNC(=O)[C@@H]2C[C@@H](O)CN2C(=O)[C@@H](NC(=O)C2COC2)C(C)(C)C)cc1 | 320 | 34 | 0.03 | 0.71 | Kd [5]: 230 nM
CC(=O)C1(C(=O)N[C@H](C(=O)N2C[C@H](O)C[C@H]2C(=O)NCc2ccc(-c3scnc3C)cc2)C(C)(C)C)CC1 | 170 | 156 | 1.5 | 1.34 | K [10]: 6 ×10⁵ /M/s; K [11]: 0.069 s⁻¹; half-life at 50 µM [6]: > 3 h; intrinsic clearance (CLint) [7]: 2.5 mL/min/g; K [12]: 8.2 ×10⁵ /M/s; K [13]: 0.169 s⁻¹; Kd [5]: 106 nM; Kd [14]: 115 nM; Kd [15]: 97 nM; T1/2 [16]: 10 s; T1/2 [17]: 4.1 s
